Consider 42 molecules from ChEMBL document CHEMBL4811287, “Discovery of dronedarone and its analogues as NLRP3 inflammasome inhibitors with potent anti-inflammation activity” (Bioorg Med Chem Lett, 2021).

Calls of active or inactive are those of the source. The rule behind the calls is not given here. Some results are limits rather than exact numbers.

Test [1] concerns the target NACHT, LRR and PYD domains-containing protein 3 (Mus musculus, UniProt Q8R4B8). Briefly: (§1) Inhibition of NLRP3 inflammasome in LPS-primed mouse J774.A1 cells assessed as reduction in IL-1beta secretion preincubated with compound for 1 hr followed by nigericin stimulation for 1 hr by ELISA. Type of test: cell-based. Put shortly: (§2)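 J774A.1 murine macrophages primed with LPS, exposed to compound at indicated doses for 1 h, then stimulated with nigericin for another 1 h; IL-1β released into supernatant measured by ELISA.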
On the technique in general: In an ELISA, binding on a coated surface is turned into a signal by an enzyme label.

Test [2] addresses NACHT, LRR and PYD domains-containing protein 3 (Mus musculus) (UniProt Q8R4B8). Briefly: Inhibition of NLRP3 inflammasome in LPS/nigericin-stimulated mouse J774.A1 cells assessed as effect on ASC expression level in cell lysates by Western blot analysis. It is filed as subcellular. In outline:
(§3)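 LPS-primed J774A.1 cells treated with compound, then nigericin-activated; NLRP3-related proteins analysed by Western blot in cell supernatant (caspase-1 p20, IL-1β) and cell lysate.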

Test [3] concerns J774.A1. Briefly: Effect on NLRP3 expression in LPS/nigericin-stimulated mouse J774.A1 cell lysates by western blot analysis. It is filed as functional, subcellular. In outline: as §3
A general note: Immunoblotting shows a protein as a band on a membrane.

Test [4] has as its target NACHT, LRR and PYD domains-containing protein 3 (Mus musculus) (UniProt Q8R4B8). Briefly: Inhibition of NLRP3 inflammasome in LPS/nigericin-stimulated mouse J774.A1 cells assessed as effect on pro-caspase-1 expression level in cell lysates by Western blot analysis. It is filed as subcellular. In outline:
as §3

Test [5] shares this target. The test is described as §1. It is filed as cell-based. Particulars: time 2.0 hrs. In outline:
as §2

The target is the same in test [6]. In words: Inhibition of NLRP3 inflammasome in LPS/nigericin-stimulated mouse J774.A1 cells assessed as effect on pro-IL-1beta expression level in cell lysates by Western blot analysis. Type of test: subcellular. Put shortly: as §3
The target is the same in test [7]. Briefly: Inhibition of NLRP3 inflammasome in LPS/nigericin-stimulated mouse J774.A1 cells assessed as reduction in caspase 1 p20 level in cell supernatants by Western blot analysis. To be noted: dose 1-20 µM. In outline: as §3
For test [8] the target is unchanged. Briefly: Inhibition of NLRP3 inflammasome in LPS/nigericin-stimulated mouse J774.A1 cells assessed as reduction in IL-1beta level in cell supernatant by Western blot analysis. To be noted: dose 1-20 µM. In outline: as §3
Test [9] deals with Mus musculus. In words: Antiinflammatory activity against LPS-induced sepsis C57BL/6 mouse model assessed as decrease in serum IL-1beta level at 100 mg/kg, ip administered as single dose prior to LPS challenge by ELISA. Particulars: C57BL/6, ip. It is filed as functional. In outline:
(§4)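 C57BL/6 mice given 100 mg/kg ahead of intraperitoneal LPS injection. Serum and peritoneal lavage fluid collected and cytokines (IL-1β, IL-6, TNF-α) quantified by ELISA. n = 5 per group, means ± SEM, compared against LPS-only group.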

Test [10] relates to Mus musculus. Briefly: Antiinflammatory activity against LPS-induced sepsis C57BL/6 mouse model assessed as decrease in peritoneal fluid IL-1beta level at 100 mg/kg, ip administered as single dose prior to LPS challenge by ELISA. It is filed as functional. Particulars: C57BL/6, ip. In outline:
as §4

In test [11] the test system is Mus musculus. In words: Antiinflammatory activity against LPS-induced sepsis C57BL/6 mouse model assessed as decrease in serum IL-6 level at 100 mg/kg, ip administered as single dose prior to LPS challenge by ELISA. Type of test: functional. To be noted: C57BL/6, ip. Put shortly: as §4
Test [12] concerns Mus musculus. In words: Antiinflammatory activity against LPS-induced sepsis C57BL/6 mouse model assessed as decrease in peritoneal fluid IL-6 level at 100 mg/kg, ip administered as single dose prior to LPS challenge by ELISA. Type of test: functional. To be noted: C57BL/6, ip. Put shortly: as §4
For test [13], the system named is Mus musculus. In words: Antiinflammatory activity against LPS-induced sepsis C57BL/6 mouse model assessed as decrease in serum TNF-alpha level at 100 mg/kg, ip administered as single dose prior to LPS challenge by ELISA. Type of test: functional. To be noted: C57BL/6, ip. In outline: as §4
The test system of test [14] is Mus musculus. In words: Antiinflammatory activity against LPS-induced sepsis C57BL/6 mouse model assessed as decrease in peritoneal fluid TNF-alpha level at 100 mg/kg, ip administered as single dose prior to LPS challenge by ELISA. Type of test: functional, organism-based. Put shortly: as §4
Test [15] can be described thus: Inhibition of K+ channel in LPS-primed mouse bone marrow derived macrophages assessed as inhibition of NLRP3 inflammasome activation-mediated IL-1beta release. Type of test: tissue-based. To be noted: BMDM.
A short description of test [16]: Inhibition of ATP-sensitive K+ channel in LPS-activated human monocytes assessed as inhibition of NLRP3 inflammasome activation-mediated IL-1beta release. Type of test: cell-based. Particulars: Monocyte.
Test [17] can be described thus: Inhibition of Cl- channel in human monocytes assessed as inhibition of ATP-induced NLRP3 inflammasome-activation mediated IL-1beta release. Type of test: cell-based. Particulars: Monocyte.
For test [18], the system named is Microglia. In words: Inhibition of Ca2+ channel in mouse microglial cells assessed as inhibition of Abeta-stimulated NLRP3 inflammasome activation-mediated IL-1beta release at 36 nM by ELISA. Type of test: cell-based.

Chain of NACHT, LRR and PYD domains-containing protein 3 (Mus musculus) (Q8R4B8 whole entry, the tested form may be a part): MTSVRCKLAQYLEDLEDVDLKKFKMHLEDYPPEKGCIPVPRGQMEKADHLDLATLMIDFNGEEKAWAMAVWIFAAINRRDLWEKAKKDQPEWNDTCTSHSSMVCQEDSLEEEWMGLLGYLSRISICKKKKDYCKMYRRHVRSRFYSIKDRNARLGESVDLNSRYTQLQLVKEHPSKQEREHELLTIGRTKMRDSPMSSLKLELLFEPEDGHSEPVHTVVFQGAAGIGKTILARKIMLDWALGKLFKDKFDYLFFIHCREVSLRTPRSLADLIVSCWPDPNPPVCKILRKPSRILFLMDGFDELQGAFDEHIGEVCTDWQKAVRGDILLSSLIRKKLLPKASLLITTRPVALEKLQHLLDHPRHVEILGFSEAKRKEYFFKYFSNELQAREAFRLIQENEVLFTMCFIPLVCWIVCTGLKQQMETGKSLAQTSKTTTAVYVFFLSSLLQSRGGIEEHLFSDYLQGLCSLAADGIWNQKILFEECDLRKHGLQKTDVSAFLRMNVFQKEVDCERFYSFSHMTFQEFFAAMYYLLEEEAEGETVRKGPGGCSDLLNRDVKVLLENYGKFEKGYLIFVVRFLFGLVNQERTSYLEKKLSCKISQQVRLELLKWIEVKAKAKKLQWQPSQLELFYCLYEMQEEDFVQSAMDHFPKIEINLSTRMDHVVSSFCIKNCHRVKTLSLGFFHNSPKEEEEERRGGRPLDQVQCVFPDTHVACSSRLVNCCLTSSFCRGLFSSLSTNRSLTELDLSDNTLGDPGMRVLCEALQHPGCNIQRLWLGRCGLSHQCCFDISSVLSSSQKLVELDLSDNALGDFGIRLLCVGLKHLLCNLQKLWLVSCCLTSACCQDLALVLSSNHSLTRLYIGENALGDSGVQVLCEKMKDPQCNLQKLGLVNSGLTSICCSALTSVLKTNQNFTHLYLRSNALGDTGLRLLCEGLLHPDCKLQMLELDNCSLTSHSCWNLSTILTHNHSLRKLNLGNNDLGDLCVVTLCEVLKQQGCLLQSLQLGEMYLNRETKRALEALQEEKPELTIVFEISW
Chain of NACHT, LRR and PYD domains-containing protein 3 (Q8R4B8 whole entry, the tested form may be a part): as above

For `CCCCc1oc2ccc(NS(=O)(=O)C3CC3)cc2c1C(=O)c1ccc(OCCCN(CCCC)CCCC)cc1`, the IC50 (in general, the concentration that inhibits the measured activity by half) in test [1] was 45.5 µM.
For the molecule `CCCCc1oc2ccc(NS(=O)(=O)c3ccccc3)cc2c1C(=O)c1ccc(OCCCN(CCCC)CCCC)cc1`, the IC50 in [1] worked out at 10.7 µM.
Take `CCCCc1oc2ccc(N)cc2c1C(=O)c1ccc(OCCCN(CCCC)CCCC)cc1`: the IC50 in [1] was greater than 100 µM.
With `CCCCc1oc2ccc(NC(=O)NC3CCCC3)cc2c1C(=O)c1ccc(OCCCN(CCCC)CCCC)cc1`, in [1], the IC50 came out at 25 µM.
With `CCCCc1oc2ccc(NC(=O)Nc3ccc(C)cc3)cc2c1C(=O)c1ccc(OCCCN(CCCC)CCCC)cc1`, in test [1], the IC50 turned out to be 71.2 µM.
Take `CCCCc1oc2ccc(NC(=O)NC(C)C)cc2c1C(=O)c1ccc(OCCCN(CCCC)CCCC)cc1`: in test [1], the IC50 amounted to 13.3 µM.
For the molecule `CCCCc1oc2ccc(NC(=O)Nc3ccc(Cl)cc3)cc2c1C(=O)c1ccc(OCCCN(CCCC)CCCC)cc1`, the IC50 in test [1] came to 16.1 µM.
Same read-out and setting: the value for `CCCCc1oc2ccc(NS(=O)(=O)C3CCCCC3)cc2c1C(=O)c1ccc(OCCCN(CCCC)CCCC)cc1` was 25 µM; that for `CCCCc1oc2ccc(NS(C)(=O)=O)cc2c1C(=O)c1ccc(OCCCN(CCCC)CCCC)cc1` [DRONEDARONE] was 6.84 µM.
On the same count and under the same terms, the value for `CCCCc1oc2ccc(S(=O)(=O)N(C)C)cc2c1C(=O)c1ccc(OCCCN(CCCC)CCCC)cc1` was 61.1 µM; that for `CCCCc1oc2ccc(NC(=O)C(C)(C)C)cc2c1C(=O)c1ccc(OCCCN(CCCC)CCCC)cc1` was 9.03 µM; that for `CCCCc1oc2ccc(NS(=O)(=O)N(C)C)cc2c1C(=O)c1ccc(OCCCN(CCCC)CCCC)cc1` was 13.4 µM.
With `CCCCc1oc2ccc(NC(=O)C(C)C)cc2c1C(=O)c1ccc(OCCCN(CCCC)CCCC)cc1`, the inhibition result in test [2], in [4] and in test [6] was “inactive” each time. In addition, the result in test [3] and in test [14] was inactive. In addition, the inhibition entry in test [5], in test [7] and in test [8] was “Dose-Dependent Effect” throughout. In addition, the IC50 in test [1] is 3.85 µM. In addition, the inhibition in vivo (commonly how much of the control response was suppressed) at 100 mg/kg in test [9] was 42%; in test [10], 22%; in test [11], 0%; in [12] it was 2%; in [13] it was 18%.
On to `CCCCc1oc2ccc(S(=O)(=O)NC(C)C)cc2c1C(=O)c1ccc(OCCCN(CCCC)CCCC)cc1`, for which the IC50 in [1] came to 42.5 µM.
As for `CCCCc1oc2ccc(NC(=O)NC3CCCCC3)cc2c1C(=O)c1ccc(OCCCN(CCCC)CCCC)cc1`, the IC50 in test [1] is 74.8 µM.
With `CCCCc1oc2ccc(NS(=O)(=O)c3ccc(C)cc3)cc2c1C(=O)c1ccc(OCCCN(CCCC)CCCC)cc1`, the IC50 in test [1] amounted to 25 µM.
As to `CC(O)CC(=O)O` (stereo not drawn) [3-HYDROXYBUTYRIC ACID, (+/-)-], in test [15], the IC50 was 2000 µM.
As to `CCCCc1oc2ccc(NS(=O)(=O)c3ccc(F)cc3)cc2c1C(=O)c1ccc(OCCCN(CCCC)CCCC)cc1`, the IC50 in test [1] amounted to 12.7 µM.
The same measure, in the same setting: the same measure for `CCCCc1oc2ccc(NC(=O)c3ccccc3)cc2c1C(=O)c1ccc(OCCCN(CCCC)CCCC)cc1`: 13.3 µM.
As to `COc1ccc(Cl)cc1C(=O)NCCc1ccc(S(=O)(=O)NC(=O)NC2CCCCC2)cc1` [GLYBURIDE], in test [16], the IC50 is 12 µM.
As for `CCCCc1oc2ccc(NC(=O)c3ccc(OC)cc3)cc2c1C(=O)c1ccc(OCCCN(CCCC)CCCC)cc1`, the IC50 in [1] was greater than 100 µM.
Consider `CCCCc1oc2ccc(S(N)(=O)=O)cc2c1C(=O)c1ccc(OCCCN(CCCC)CCCC)cc1`, for which the IC50 in [1] is 26.7 µM.
Regarding `CCCCc1oc2ccc(S(=O)(=O)NOC)cc2c1C(=O)c1ccc(OCCCN(CCCC)CCCC)cc1`, the IC50 in test [1] came to 83.8 µM.
In the case of `CCCCc1oc2ccc(S(=O)(=O)NC)cc2c1C(=O)c1ccc(OCCCN(CCCC)CCCC)cc1`, the IC50 in test [1] turned out to be 22.2 µM.
The same measure, in the same setting: the value for `CCCCc1oc2ccc(NS(=O)(=O)CC)cc2c1C(=O)c1ccc(OCCCN(CCCC)CCCC)cc1` was 19 µM; that for `CCCCc1oc2ccc(S(=O)(=O)N(CCC)CCC)cc2c1C(=O)c1ccc(OCCCN(CCCC)CCCC)cc1` was greater than 100 µM; that for `CCCCc1oc2ccc(NC(=O)Nc3ccc(OC)cc3)cc2c1C(=O)c1ccc(OCCCN(CCCC)CCCC)cc1` was 24.5 µM.
As for `C=CS(=O)(=O)Nc1ccc2oc(CCCC)c(C(=O)c3ccc(OCCCN(CCCC)CCCC)cc3)c2c1`, in test [1], the IC50 is 25.3 µM.
In the case of `C=C(CC)C(=O)c1ccc(OCC(=O)O)c(Cl)c1Cl` [ETHACRYNIC ACID], in [17], the 50% inhibitory concentration (IC50) came out at 3 µM.
Turning to `CCCCc1oc2ccc(NS(=O)(=O)NC(C)C)cc2c1C(=O)c1ccc(OCCCN(CCCC)CCCC)cc1`, the IC50 in [1] was determined as 7.65 µM.
Take `CCCCc1oc2ccc(NS(=O)(=O)c3cccnc3)cc2c1C(=O)c1ccc(OCCCN(CCCC)CCCC)cc1`: the IC50 in test [1] is 33.4 µM.
With `CCCCc1oc2ccc(NC(C)=O)cc2c1C(=O)c1ccc(OCCCN(CCCC)CCCC)cc1`, the IC50 in [1] was found to be 6.77 µM.
Same read-out and setting: the same measure for `C=CC(=O)Nc1ccc2oc(CCCC)c(C(=O)c3ccc(OCCCN(CCCC)CCCC)cc3)c2c1`: 26.7 µM; for `CCCCc1oc2ccc(NS(=O)(=O)c3ccc(C(F)(F)F)cc3)cc2c1C(=O)c1ccc(OCCCN(CCCC)CCCC)cc1`: 81.6 µM; for `CCCCC(=O)Nc1ccc2oc(CCCC)c(C(=O)c3ccc(OCCCN(CCCC)CCCC)cc3)c2c1`: 5.82 µM.
As for `CCCCc1oc2ccc(NS(=O)(=O)c3ccc(OC)cc3)cc2c1C(=O)c1ccc(OCCCN(CCCC)CCCC)cc1`, in [1], the IC50 was found to be 27.9 µM.
The same measure, in the same setting: the value for `CCCCc1oc2ccc(NS(=O)(=O)NC)cc2c1C(=O)c1ccc(OCCCN(CCCC)CCCC)cc1` was 11.4 µM; that for `CCCCc1oc2ccc(S(=O)(=O)NCCN(C)C)cc2c1C(=O)c1ccc(OCCCN(CCCC)CCCC)cc1` was greater than 100 µM.
Turning to `COCCOC(=O)C1=C(C)NC(C)=C(C(=O)OC(C)C)C1c1cccc([N+](=O)[O-])c1` (stereo not given), the inhibition (usually the percentage by which the read-out fell short of the control) in test [18] amounted to 48%.
Turning to `CCCCc1oc2ccc(NC(=O)NCCC)cc2c1C(=O)c1ccc(OCCCN(CCCC)CCCC)cc1`, the IC50 in test [1] worked out at 19.2 µM.
Same read-out and setting: the value for `CCCCc1oc2ccc(NC(=O)Nc3ccc(C#N)cc3)cc2c1C(=O)c1ccc(OCCCN(CCCC)CCCC)cc1` was 18.5 µM.
Regarding `CCCCc1oc2ccccc2c1C(=O)c1ccc(OCCCN(CCCC)CCCC)cc1`, the IC50 in [1] is greater than 100 µM.
